# Measured values: ChEMBL document CHEMBL1142566, “Natural and synthetic 2,2-dimethylpyranocoumarins with antibacterial activity” (2005)
# Activity calls are given as the source filed them. The rule behind the calls is not given here.
# Columns and labels:
# Format in all cases: functional
# Pseudomonas aeruginosa = assay: Antimicrobial activity against Pseudomonas aeruginosa ATCC 27853 after 24 hrs by disk diffusion assay
# Summary of the method: (§1)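 Bauer-Kirby disk diffusion on trypticase Mueller-Hinton agar. Plates were seeded with ATCC reference strains to a final 10⁷ cell/mL. Test compounds were dissolved in DMSO and applied to 6 mm paper disks, with solvent-only disks as negative control. Plates were incubated 24 h at 37 °C. Inhibition zone diameter (mm) was averaged over three experiments and scored <7 (-), 7-10 (+), 11-16 (++), >16 (+++).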
# Escherichia coli = assay: Antimicrobial activity against Escherichia coli ATCC 25922 after 24 hrs by disk diffusion assay; summary of the method: as §1
# Enterobacter cloacae = assay: Antimicrobial activity against Enterobacter cloacae ATCC 13047 after 24 hrs by disk diffusion assay; summary of the method: as §1
# Staphylococcus aureus = assay: Antimicrobial activity against Staphylococcus aureus ATCC 25923 after 24 hrs by disk diffusion assay; summary of the method: as §1
# Proteus mirabilis = assay: Antimicrobial activity against Proteus mirabilis after 24 hrs by disk diffusion assay; summary of the method: as §1
# [1] = system: Staphylococcus epidermidis; assay: Antimicrobial activity against Staphylococcus epidermidis ATCC 12228 after 24 hrs by disk diffusion assay; summary of the method: as §1
# Klebsiella pneumoniae = assay: Antimicrobial activity against Klebsiella pneumoniae ATCC 13883 after 24 hrs by disk diffusion assay; summary of the method: as §1
SMILES,inhibition zone (IZ) (Pseudomonas aeruginosa) [mm],inhibition zone (IZ) (Escherichia coli) [mm],inhibition zone (IZ) (Enterobacter cloacae) [mm],inhibition zone (IZ) (Staphylococcus aureus) [mm],inhibition zone (IZ) (Proteus mirabilis) [mm],inhibition zone (IZ) [1] [mm],inhibition zone (IZ) (Klebsiella pneumoniae) [mm],Activity (Pseudomonas aeruginosa),Activity (Escherichia coli),Activity (Enterobacter cloacae),Activity (Staphylococcus aureus),Activity (Proteus mirabilis),Activity [1],Activity (Klebsiella pneumoniae)
COc1cc2c(c3oc(=O)ccc13)[C@H](OC(C)=O)[C@@H](Br)C(C)(C)O2 (racemic),<7,<7,<7,7,7,11,<7,–,–,–,–,–,–,–
CC1(C)C=Cc2c(c3c(c4ccc(=O)oc24)OC(C)(C)C=C3)O1 [DIPETALOLACTONE],11,7,7,11,7,7,7,–,–,–,–,–,–,–
O=C(O)[C@H]1/C(=C/CO)O[C@@H]2CC(=O)N21 [CLAVULANIC ACID],>16,>16,>16,>16,–,>16,> 16,–,–,–,–,–,–,–
COc1cc2c(c3oc(=O)ccc13)[C@H](O)[C@H](O)C(C)(C)O2 (racemic),–,–,–,–,–,–,–,inactive,inactive,inactive,inactive,inactive,inactive,inactive
COc1cc2c(c3oc(=O)ccc13)C(OC(C)=O)CC(C)(C)O2 (racemic),<7,<7,<7,11,7,11,<7,–,–,–,–,–,–,–
COc1cc2c(c3oc(=O)ccc13)C=CC(C)(C)O2,11,7,7,7,11,7,7,–,–,–,–,–,–,–
O=c1ccc2c(O)cc(O)cc2o1,7,7,7,7,7,7,7,–,–,–,–,–,–,–
CC(=O)O[C@H]1c2c(ccc3ccc(=O)oc23)OC(C)(C)[C@@H]1Br,<7,<7,<7,11,7,11,<7,–,–,–,–,–,–,–
CC1(C)Oc2ccc3ccc(=O)oc3c2[C@H](O)[C@@H]1O,–,–,–,–,–,–,–,inactive,inactive,inactive,inactive,inactive,inactive,inactive
CC(=O)OC1CC(C)(C)Oc2ccc3ccc(=O)oc3c21 (stereo not drawn),–,–,–,–,–,–,–,inactive,inactive,inactive,inactive,inactive,inactive,inactive
COc1cc2c(c3oc(=O)ccc13)[C@H](O)[C@@H](Br)C(C)(C)O2 (racemic),11,7,7,7,7,7,7,–,–,–,–,–,–,–
CC1(C)C=Cc2c(ccc3ccc(=O)oc23)O1,–,–,–,–,–,–,–,inactive,inactive,inactive,inactive,inactive,inactive,inactive
CC1(C)Oc2ccc3ccc(=O)oc3c2[C@H](O)[C@H]1Br,–,–,–,–,–,–,–,inactive,inactive,inactive,inactive,inactive,inactive,inactive
COc1cc2c(c3oc(=O)ccc13)[C@H](OC(=O)c1ccccc1)[C@@H](Br)C(C)(C)O2 (racemic),11,7,7,7,7,7,7,–,–,–,–,–,–,–
CC(=O)Oc1cc2c(c3oc(=O)ccc13)C=CC(C)(C)O2,7,7,7,7,7,7,7,–,–,–,–,–,–,–
CC1(C)CC(O)c2c(ccc3ccc(=O)oc23)O1 (stereo not drawn),–,–,–,–,–,–,–,inactive,inactive,inactive,inactive,inactive,inactive,inactive
COc1cc2c(c3oc(=O)ccc13)C(O)CC(C)(C)O2 (racemic),–,–,–,–,–,–,–,inactive,inactive,inactive,inactive,inactive,inactive,inactive
COc1cc2c(c3oc(=O)ccc13)[C@H](OC(C)=O)[C@H](OC(C)=O)C(C)(C)O2 (racemic),–,–,–,–,–,–,–,inactive,inactive,inactive,inactive,inactive,inactive,inactive
CCN[C@@H]1C[C@H](N)[C@@H](O[C@H]2OC(CN)=CC[C@H]2N)[C@H](O)[C@H]1O[C@H]1OC[C@](C)(O)[C@H](NC)[C@H]1O [NETILMICIN],>16,>16,>16,>16,–,>16,11,–,–,–,–,–,–,–
CC(=O)Oc1cc(OC(C)=O)c2ccc(=O)oc2c1,7,7,7,7,7,11,7,–,–,–,–,–,–,–
CC1(C)S[C@@H]2[C@H](NC(=O)[C@H](N)c3ccc(O)cc3)C(=O)N2[C@H]1C(=O)O [AMOXICILLIN],>16,>16,>16,>16,–,>16,11,–,–,–,–,–,–,–
CC1(C)C=Cc2c(O)cc3oc(=O)ccc3c2O1,–,–,–,–,–,–,–,inactive,inactive,inactive,inactive,inactive,inactive,inactive
COc1cc2oc(=O)ccc2c2c1C=CC(C)(C)O2 [ALLOXANTHOXYLETIN],11,7,7,7,7,7,7,–,–,–,–,–,–,–
